# Beta apoptosis = beta cell apoptosis inhibition. actives 0.8% (n = 300,000). INS-1E cytokine-induced death, ATP luminescence, 48 h; percent of positive-control rescue, neutral wells zero. protection from apoptosis, % (test concentration not listed);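 active = Every replicate reaches about 75%, or at least half do and their mean reaches it too, limit read from the data; inconclusive = At least half of replicates reach the limit but their mean does not; inactive = Under half of replicates reach the limit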;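 note: 0% = cytokine-treated negative control wells and 100% = positive control rescue; higher means more ATP so stronger rescue from cytokine killing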
# UPR XBP1 act = adaptive UPR (XBP1) activation. CHO-XBP1 luciferase reporter, IRE1-XBP1 UPR activation, luminescence; percent of tunicamycin response, DMSO as zero. activation, % at 20 µM. actives 0.33% (n = 330,000). AID 463104;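 active = versus positive control, 20 µM dose yields 30% or more activation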;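 note: 100% = tunicamycin at 10 µg/mL and 0% = DMSO only wells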
#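 Material: CHO-XBP1 cells stably carrying IRE1-XBP1-driven luciferase reporter / Amount: 1000 cells per well / Compound: 20 µM, 1% DMSO / Times: 6 h treatment, 37 °C / Detection: luciferase luminescence / Measure: % activation of reporter signal versus tunicamycin and DMSO controls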
# Mdm2 MdmX PPI = human Mdm2/MdmX binding inhibition; SaOS-2 split-luciferase Mdm2/MdmX complementation, luminescence; inhibition, % at 8 µM; actives 3% (n = 330,000);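 active = inhibition of at least 50% at 8 µM in the primary screen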
# Target sequence (O15151 whole entry, looked up): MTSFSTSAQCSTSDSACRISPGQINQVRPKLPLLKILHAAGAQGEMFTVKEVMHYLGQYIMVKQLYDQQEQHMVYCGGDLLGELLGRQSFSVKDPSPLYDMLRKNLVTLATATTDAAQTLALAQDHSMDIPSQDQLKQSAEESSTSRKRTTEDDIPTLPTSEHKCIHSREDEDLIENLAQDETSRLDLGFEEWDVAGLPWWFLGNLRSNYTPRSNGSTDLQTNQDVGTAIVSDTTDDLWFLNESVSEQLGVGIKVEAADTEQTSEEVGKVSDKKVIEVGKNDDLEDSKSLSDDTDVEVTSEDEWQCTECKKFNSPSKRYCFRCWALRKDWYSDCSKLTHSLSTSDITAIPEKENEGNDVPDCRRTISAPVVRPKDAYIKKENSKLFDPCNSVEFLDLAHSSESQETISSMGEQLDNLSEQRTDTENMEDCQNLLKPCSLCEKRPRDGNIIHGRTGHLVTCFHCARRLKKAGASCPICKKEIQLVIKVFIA
# Target sequence (Q00987 whole entry, looked up): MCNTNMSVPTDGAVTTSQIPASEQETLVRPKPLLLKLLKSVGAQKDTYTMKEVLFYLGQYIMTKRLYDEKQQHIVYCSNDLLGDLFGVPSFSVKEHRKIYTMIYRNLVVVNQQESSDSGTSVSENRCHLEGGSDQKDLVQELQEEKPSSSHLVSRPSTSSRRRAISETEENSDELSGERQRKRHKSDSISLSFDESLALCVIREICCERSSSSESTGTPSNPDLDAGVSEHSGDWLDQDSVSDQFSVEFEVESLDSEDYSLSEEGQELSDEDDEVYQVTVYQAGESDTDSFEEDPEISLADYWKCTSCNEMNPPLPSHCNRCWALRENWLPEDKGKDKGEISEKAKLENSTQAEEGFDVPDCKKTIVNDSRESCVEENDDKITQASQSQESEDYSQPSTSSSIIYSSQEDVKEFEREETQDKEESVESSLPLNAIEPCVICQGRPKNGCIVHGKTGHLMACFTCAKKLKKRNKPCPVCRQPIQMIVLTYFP
# SKKanGAS inh = blocks kanamycin growth of S. pyogenes SKKanGAS strain | AID 1662 | BacTiter-Glo, 6 h | actives 1.3% (n = 300,000) | inhibition, % at 7.5 µM;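 active = mean replicate score, as percent of positive control median, at least 50; inconclusive = mean below 50 but one replicate at or above 50; inactive = mean and every replicate below 50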;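 note: strain carries kanamycin resistance gene driven by streptokinase promoter and grows in 40 µg/ml kanamycin; loss of luminescence reflects streptokinase promoter inhibition or plain growth inhibition; 0% = median of DMSO wells and 100% = positive control at its reference dose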
# UPR CHOP act = activators of apoptotic arm of unfolded protein response (CHOP). CHO-CHOP luciferase reporter, UPR activation, luminescence; percent of tunicamycin response over DMSO baseline. activation, % at 10 µM. actives 0.34% (n = 330,000);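 active = at 10 µM dose, activation of 40% or more, normalized to positive control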;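 note: 100% = tunicamycin at 10 µg/mL and 0% = DMSO alone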
#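 Test system: CHO CHOP reporter cells. Input: 500 CHO-CHOP cells per well. Medium: F12 with 10% FBS. Technique: luciferase luminescence. Measure: percent activation relative to tunicamycin control. Dosing: 10 µM compound, 0.5% DMSO. Timing: 16-18 h cell attachment, then 6 h compound exposure, 37 °C.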
# CSC inhib = blocks cancer stem cells; cancer stem cell-like cells viability, luminescence; inhibition, % at 7.5 µM; actives 1.1% (n = 300,000); AID 2717; in the data active = inhibition above about 75%; inconclusive = no clear call, values can overlap the other calls; tested in HMLE shEcad cells
# Mdm2-MdmX conf = confirmation of human Mdm2/MdmX interaction inhibitors; shares compounds with Mdm2 MdmX PPI; Mdm2-MdmX binding, luminescent assay; inhibition, % at 8 µM; actives 55% (n = 10,000); AID 489028; in the data active = inhibition above about 40%
# FLuc counter = counter-screen for Mdm2/MdmX inhibitors: full-length luciferase | actives 77% (n = 6,200) | shares compounds with Mdm2 MdmX PPI | SaOS-2 full-length luciferase counterscreen, luminescence | inhibition, % at 8 µM;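 active = mean inhibition at 8 µM reaching about 37%, which flags the compound as non-specific, limit read from the data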;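 note: p53-null SaOS-2 cells with luciferase driven by a doxycycline-inducible promoter; compound on cells about two nights before reading with doxycycline added after day one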
# * hit, by the source's call; ? = inconclusive; · = no result given. Rows were chosen to be rich in hits. Some 4.8% of all compounds tested hit in one or more screens of this group.
SMILES,Beta apoptosis,UPR XBP1 act,Mdm2 MdmX PPI,SKKanGAS inh,UPR CHOP act,CSC inhib,Mdm2-MdmX conf,FLuc counter
Cc1cc(/C=N/n2c(COc3ccccc3)nc3ccccc3c2=O)c(O)c([N+](=O)[O-])c1,55.2,-0.6,58.6*,17.6,-1.2,?,47.1*,39.6*
Cc1cccc(C(O)(C(=O)NNc2ccc3ccccc3n2)c2cccc(C)c2)c1,2.2,-3.6,53.2*,17.7,-1.1,·,31.1,·
CC1CCN(C(=O)CN2C(=O)c3cccc4cccc(c34)C2=O)CC1,-8.8,-0.8,15.0,-1.8,-0.1,-12.2,·,·
COc1ccc(NC(=O)/C(Cl)=C(/Cl)S(=O)Cc2ccc(Cl)cc2)cn1 (stereo unspecified),·,-9.1,97.1*,·,-10.9,·,100.0*,1.5
Cc1cc(SCC(=O)N/N=C/c2ccc(O)cc2O)c(C)cc1Br,55.3,-1.9,61.0*,78.6*,-2.2,96.4*,65.8*,66.6*
Cc1ccn2c(Nc3ccccc3C)c(-c3ccncc3)nc2c1,-46.1,3.5,58.6*,-4.8,-0.4,-2.3,34.0,·
N/C(=N\OC(=O)c1ccccc1)c1ccn[nH]1,0.2,-8.6,-3.3,-3.3,0.6,-0.8,·,·
O=C(CCn1c(=O)oc2cc(Cl)ccc21)Nc1ccc(O)cc1,1.5,-3.3,0.8,-2.3,0.8,3.4,·,·
N#CCC(=O)N/N=C/c1cn(Cc2ccccc2C#N)c2ccccc12,-0.5,3.0,22.7,21.9,1.7,-9.1,·,·
CCCCNC(=O)C(C1CCCCC1)N(CCN(C)C)C(=O)CCCN1C(=O)NC(c2ccc(-c3ccccc3)cc2)C(C(=O)OCc2ccccc2)=C1C (stereo unspecified),·,40.7*,96.9*,·,29.8,·,56.6*,1.0
COc1ccc(-c2nc(-c3cccc(C)c3)nc(N3CCN(C)CC3)c2C#N)cc1,2.8,0.4,65.7*,1.3,-0.4,-7.4,74.3*,56.5*
COc1ccccc1N1CCN(Cc2c[nH]c3ccccc23)CC1,·,-0.2,10.5,0.4,0.1,4.6,·,·
O=C(C[C@H]1C[C@H](C(=O)N2CCCCC2)[C@@]2(CCc3ccccc3)c3[nH]c4ccc(Cl)cc4c3CCN2C1=O)NCc1cccc(C(F)(F)F)c1,·,4.1,66.2*,·,17.8,·,61.5*,34.0
Cc1c(NC(=O)C(C)Sc2nc(N)cc(=O)[nH]2)c(=O)n(-c2ccccc2)n1C (stereo unspecified),-10.5,-0.2,9.4,·,-0.1,-16.6,·,·
COc1ccc(CN2CCNC(=O)C2CC(=O)NCCc2nc(C)c3c(n2)CCC3)cc1C (stereo unspecified),-3.0,-3.9,7.3,4.3,3.6,-15.5,·,·
COc1ccccc1NC(=O)COC(=O)c1ccc2ccccc2n1,-1.3,4.1,-18.2,·,0.1,9.2,·,·
COC(=O)c1c(NC(=O)COc2ccc(Cl)cc2)sc2c1CC(C)(C)NC2(C)C,102.3*,43.0*,94.9*,67.6*,11.5,10.1,98.8*,-0.4
Cc1csc(NC(=O)Cc2coc3cc(C)c(C(C)C)cc23)n1,3.1,-3.0,80.4*,23.1,-1.3,·,69.3*,57.4*
CCOC(=O)C1CCN(c2cc3c(cc2NC(=O)c2ccccc2)n(C)c(=O)n3C)CC1,5.9,-6.7,23.8,-8.7,2.5,9.5,·,·
CC1CCC(NC(=O)COC(=O)CNC(=O)c2ccc3ccccc3c2)CC1 (stereo unspecified),1.1,2.8,5.0,·,-0.9,-5.4,·,·
Cc1ccccc1NS(=O)(=O)c1ccc2c3c(cccc13)C(=O)N2C,·,-4.2,52.8*,15.0,2.3,-9.9,49.3*,100.1*
CCOC(=O)c1c(NC(=O)c2ccc(S(=O)(=O)N3CCOCC3)cc2)sc2c1CCN(C)C2,-2.9,1.4,22.4,3.0,-0.6,19.7,·,·
Cc1cccc(OCC(O)CN2CCOCC2)c1 (stereo unspecified),-12.9,-3.1,2.7,-2.4,0.2,-9.2,·,·
CCOc1cc(C2c3c(n[nH]c3C)C(=O)N2c2ccc(C)cc2)ccc1O (stereo unspecified),-2.7,-0.2,4.5,2.7,-0.2,-15.2,·,·
CCCCC1(Cc2ccc([N+](=O)[O-])cc2)C(=O)N(c2ccccc2)N(c2ccccc2)C1=O,101.1*,-0.1,97.4*,-26.9,13.6,6.2,97.4*,47.0*
SMILES,Beta apoptosis,UPR XBP1 act,Mdm2 MdmX PPI,SKKanGAS inh,UPR CHOP act,CSC inhib,Mdm2-MdmX conf,FLuc counter
Cc1ccc(CNC(=O)C2CCC(=O)N(Cc3ccc(Cl)cc3)C2)cc1F (stereo unspecified),-11.2,-3.4,3.5,0.3,1.3,-3.9,·,·
CCN(CC)CC(=O)Nc1sc(C)cc1C(=O)c1ccccc1,2.2,-1.8,14.5,-0.4,-1.0,28.8,·,·
CC1(C)C(=O)N(c2ccccc2)C1c1ccccc1O (stereo unspecified),-2.7,-2.1,59.3*,-1.0,-0.6,?,46.4*,74.7*
COc1ccc(S(=O)(=O)Nc2cc3c(C(C)=O)c(C)oc3c3ccccc23)cc1,·,19.2,66.5*,13.2,-0.4,68.9,70.0*,80.1*
CCOc1ccc(N(Cc2ccc(OC)cc2)C(=O)c2ccco2)cc1,-5.3,-2.3,-3.6,5.0,-0.9,9.7,·,·
O=C(N/N=C/c1ccc(OCc2ccc(F)cc2)cc1)c1ccccc1,-3.6,-0.5,21.7,-5.1,3.5,4.0,·,·
Cc1cc(NC(=O)CSc2nc3cc(Cl)ccc3c(=O)n2C(C)C)no1,·,5.8,55.6*,·,1.2,·,19.6,·
Cc1ccc(S(=O)(=O)CCC(=O)NC2CCCC2)cc1,-0.5,1.0,18.8,3.5,-0.3,-8.7,·,·
c1csc(C2=Nn3c(nnc3-c3ccncc3)SC2)c1,-24.5,-0.3,75.1*,-2.9,-4.0,·,80.0*,51.5*
COc1ccccc1C(=O)NNC(=S)NC(=O)c1cccs1,15.3,0.2,62.7*,103.6*,1.6,3.1,35.4,·
Nc1ncnc2oc(-c3ccco3)c(-c3ccco3)c12,·,-0.6,52.4*,-6.3,0.6,·,22.6,·
COc1ccc(NC(=O)CCSc2nc(C)cs2)cc1,-3.6,-1.4,-9.0,-17.0,3.9,14.5,·,·
CCN1CCc2c(sc(NC(=O)c3ccc(S(=O)(=O)N(C)c4ccccc4)cc3)c2C(=O)NC)C1,6.4,0.0,58.6*,10.2,5.5,42.1,32.8,·

# Source: PubChem BioAssay (several laboratories)
